The values below come from ChEMBL document CHEMBL2163220 (J Med Chem, 2012).

In assay [1] the target is T1, Androgen receptor (Homo sapiens) (UniProt P10275).
T1 sequence (whole entry): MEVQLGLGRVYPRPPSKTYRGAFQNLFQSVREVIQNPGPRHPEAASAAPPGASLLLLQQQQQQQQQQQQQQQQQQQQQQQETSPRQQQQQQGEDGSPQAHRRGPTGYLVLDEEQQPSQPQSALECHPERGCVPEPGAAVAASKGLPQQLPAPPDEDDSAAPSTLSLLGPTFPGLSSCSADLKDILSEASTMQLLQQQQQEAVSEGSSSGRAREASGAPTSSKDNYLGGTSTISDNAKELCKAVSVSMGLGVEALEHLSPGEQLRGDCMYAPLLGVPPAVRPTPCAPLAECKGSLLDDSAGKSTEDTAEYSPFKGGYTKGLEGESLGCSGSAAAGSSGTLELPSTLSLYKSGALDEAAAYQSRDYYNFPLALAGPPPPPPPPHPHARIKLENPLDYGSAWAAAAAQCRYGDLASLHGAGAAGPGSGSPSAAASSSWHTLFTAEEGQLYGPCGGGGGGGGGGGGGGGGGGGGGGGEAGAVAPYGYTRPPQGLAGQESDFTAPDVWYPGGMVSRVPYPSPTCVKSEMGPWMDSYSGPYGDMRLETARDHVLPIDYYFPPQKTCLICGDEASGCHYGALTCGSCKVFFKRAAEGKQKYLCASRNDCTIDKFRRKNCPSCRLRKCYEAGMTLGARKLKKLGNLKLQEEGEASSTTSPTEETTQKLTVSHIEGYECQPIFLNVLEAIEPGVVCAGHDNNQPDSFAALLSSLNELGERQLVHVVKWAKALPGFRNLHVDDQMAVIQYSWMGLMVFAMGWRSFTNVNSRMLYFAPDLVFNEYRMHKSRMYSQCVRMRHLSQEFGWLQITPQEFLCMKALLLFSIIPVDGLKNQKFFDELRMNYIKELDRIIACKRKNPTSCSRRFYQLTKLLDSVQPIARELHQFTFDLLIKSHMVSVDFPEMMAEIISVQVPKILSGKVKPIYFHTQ
Description: Agonist activity at androgen receptor expressed in human PC3 cells assessed as stimulation of receptor transactivation at 0.1 to 1 uM by luciferase reporter gene assay. The assay is classed as functional, cell-based. As to conditions: PC-3. In short, it runs like this: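 Full-length wild-type or mutant AR plasmid transiently transfected into PC-3 cells with MMTV-luc and Renilla luciferase reporters. Cells treated with DMSO vehicle or compound at 0.1 and 1 μM, alone or with 0.1 nM DHT. Luciferase read as relative luciferase units. Run in triplicate.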
Background: A reporter such as luciferase makes a cellular process visible.

Assay [2] addresses T1, Androgen receptor (Homo sapiens). Description: Antagonist activity at androgen receptor in human LNCaP cells assessed as reduction in DHT-induced PSA expression incubated for 24 hrs by RT-PCR.
Assay [3] has the same target. The assay can be described thus: Antagonist activity at androgen receptor in human LNCaP cells assessed as increase in Maspin protein expression at 1 or 2.5 uM incubated for 24 hrs in presence of DHT by Western blot. (In general: A western blot detects proteins with antibodies after separation by electrophoresis.)
The target is the same in assay [4]. Description: Antagonist activity at androgen receptor in human LNCaP cells assessed as increase in Maspin protein expression at 1 to 5 uM incubated for 24 hrs by Western blotting.
The target is the same in assay [5]. Description: Antagonist activity at androgen receptor in human PC3 cells assessed as increase in Maspin promoter activity at 5 uM by luciferase reporter gene assay. The class given is functional, cell-based. Particulars: PC-3. In short, it runs like this:
(§1)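 PC-3 cells were transfected with maspin-luc, with or without cotransfected AR. Cells were exposed to DMSO vehicle or compound at 2.5 and 5 μM. Luciferase activity was measured in triplicate.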

Assay [6] concerns the target T2, Progesterone receptor (Homo sapiens) (UniProt P06401).
T2 sequence (whole entry): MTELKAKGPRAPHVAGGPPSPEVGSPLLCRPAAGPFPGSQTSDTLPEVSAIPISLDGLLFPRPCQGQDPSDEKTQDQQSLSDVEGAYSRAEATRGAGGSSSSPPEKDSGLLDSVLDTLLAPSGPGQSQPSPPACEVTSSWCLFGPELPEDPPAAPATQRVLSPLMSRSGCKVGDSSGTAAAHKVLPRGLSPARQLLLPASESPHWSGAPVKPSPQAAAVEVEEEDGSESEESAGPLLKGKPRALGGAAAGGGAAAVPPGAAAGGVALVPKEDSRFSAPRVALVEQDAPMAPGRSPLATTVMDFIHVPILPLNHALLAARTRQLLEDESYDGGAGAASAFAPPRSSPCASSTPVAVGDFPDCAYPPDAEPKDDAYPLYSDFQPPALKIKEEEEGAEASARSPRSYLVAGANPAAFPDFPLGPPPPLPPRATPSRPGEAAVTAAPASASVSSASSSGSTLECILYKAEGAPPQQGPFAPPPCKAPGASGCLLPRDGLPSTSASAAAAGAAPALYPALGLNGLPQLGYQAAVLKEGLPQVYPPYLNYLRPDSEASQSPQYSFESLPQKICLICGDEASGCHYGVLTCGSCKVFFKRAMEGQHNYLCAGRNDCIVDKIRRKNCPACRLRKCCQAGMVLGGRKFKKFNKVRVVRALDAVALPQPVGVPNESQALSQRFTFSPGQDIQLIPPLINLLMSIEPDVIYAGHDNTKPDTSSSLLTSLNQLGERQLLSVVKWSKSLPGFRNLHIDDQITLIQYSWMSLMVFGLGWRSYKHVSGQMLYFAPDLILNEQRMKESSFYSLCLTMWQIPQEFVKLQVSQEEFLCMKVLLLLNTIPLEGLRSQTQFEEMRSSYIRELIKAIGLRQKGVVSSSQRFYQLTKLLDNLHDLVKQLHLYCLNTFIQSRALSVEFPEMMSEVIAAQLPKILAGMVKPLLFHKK
Description: Agonist activity at progesterone receptor in human PC3 cells assessed as stimulation of receptor transactivation at 1 uM by luciferase reporter gene assay. The class given is functional, cell-based. As to conditions: PC-3. In short, it runs like this:
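PC-3 cells lack detectable PR, so they were cotransfected with a PR expression plasmid and the MMTV-luc reporter. Compound tested at 1 μM, alone or against transactivation induced by 10 nM R5020. Read-out was luciferase reporter activity.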

Assay [7] can be described thus: Cytotoxicity against human C4-2B cells incubated for 72 hrs by MTT assay. The assay is classed as functional, cell-based. As to conditions: LNCaP C4-2B. In outline: (§2)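 MTT assay run across a panel of prostate cancer cell lines.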
A general note: Tetrazolium dyes change colour on reduction, which living cells bring about.

Assay [8] concerns the target T1, Androgen receptor (Homo sapiens). Description: Antagonist activity at androgen receptor in human PC3 cells assessed as increase in Maspin promoter activity at 2.5 uM by luciferase reporter gene assay. The assay is classed as functional, cell-based. As to conditions: PC-3. In outline:
as §1

Assay [9] shares this target. Description: Antagonist activity at androgen receptor in human LNCaP cells assessed as increase in Maspin expression incubated for 24 hrs in presence of DHT by RT-PCR.
Assay [10] deals with PC-3. The assay can be described thus: Effect on in Maspin expression in human PC3 cells deficient in wild type androgen receptor at 2.5 uM by luciferase reporter gene assay. The class given is functional, cell-based. In outline: as §1
The test system of assay [11] is PC-3. Description: Cytotoxicity against human PC3 cells incubated for 72 hrs by MTT assay. The class given is functional, cell-based. Particulars: PC-3, 72 h. In short, it runs like this:
as §2

In general, IC50 refers to the concentration needed to halve the response being measured. Read a high IC50 as lower potency.

The source made the active and inactive calls. No cut-off for these calls is given here.

As to `Cc1coc2c1C(=O)C(=O)c1c-2ccc2c1CCCC2(C)C` [TANSHINONE IIA], the result (in [1]; in assay [6]; in the assay with PC-3 [10]) was inactive. Besides, the Activity result in assay [2] and in assay [9] was “Dose-dependent effect” in each case. For the same compound, the outcome in assay [3], in [4], in [5] and in assay [8] was Active. Also, the IC50 in assay [7] amounted to 400 nM; in the assay with PC-3 [11] it was 3300 nM.
